Assay results pooled from the literature.
Each line is one published result; the experiments were not run side by side.
Sample: plasma

| Structure (SMILES) | test system | conditions | half-life [h] |
| --- | --- | --- | --- |
| CC(C)n1cc(C#N)c2cc(-n3cc(C(=O)O)cn3)ccc21 | human | oral, 50 mg, single dose, fasted, healthy volunteers | 7.1 |
| COc1ccc([C@@H]2CN(C(=O)[C@@H](O)CO)C[C@@]2(C)[C@@H](C)O)cc1OC1CN(c2ccc(C)cn2)C1 | human | oral, 1.5 mg, single dose, healthy volunteers | 13.5 |
| CC(C)(C)OC[C@@H]1C(=O)NCCN1C(=O)C[C@H](N)Cc1cc(F)c(F)cc1F | male human | oral, 5 mg, multiple doses, steady state, healthy volunteers | 24.7 |
| CCNCCCNC/C=C\CNCCCNCC | human | intravenous, 100 mg, patients, infusion | 0.19 |
| C#C[C@]1(COP(=O)(O)OP(=O)(O)OP(=O)(O)O)O[C@@H](n2cnc3c(N)nc(F)nc32)C[C@@H]1O | human | oral, 15 mg, single dose | 161 |
| NS(=O)(=O)NCCNc1nonc1C(=NO)Nc1ccc(F)c(Br)c1 | human | oral, 700 mg, multiple doses, twice daily, steady state, patients | 3 |
| COc1ccc(-n2nc(C(N)=O)c3c2C(=O)N(c2ccc(N4CCCCC4=O)cc2)CC3)cc1 | human | oral, 10 mg, single dose, healthy volunteers | 12.7 |
| O=c1c(O)c(-c2ccc(O)c(O)c2)oc2cc(O)cc(O)c12 | human | oral, 500 mg, single dose, fasted, healthy volunteers | 6.26 |
| CC(C)(O)c1ccccc1-c1ccc2[nH]c(/C=C/c3ccc(C(F)(F)F)cc3)nc2c1 | male human | oral, 2 mg, single dose, fasted, healthy volunteers | 47.8 |
| CO[C@@H]1[C@H](OC(=O)N2CC(CCN3CCOCC3)C2)CC[C@]2(CO2)[C@H]1[C@@]1(C)O[C@@H]1CC=C(C)C | human | subcutaneous, 4.8 mg, single dose, healthy volunteers | 0.91 |
| CC(C)(Sc1ccncc1-c1ccc(C#N)c2ccccc12)C(=O)O | male human | oral, 5 mg, single dose, fed, healthy volunteers | 12.7 |
| CCOc1cc([C@@H](CS(C)(=O)=O)N2C(=O)c3cccc(NC(C)=O)c3C2=O)ccc1OC | human | oral, 30 mg, single dose, healthy volunteers | 8.08 |
| COc1cc(C(=O)NC2CCN(C)CC2)c(F)cc1Nc1ncc(C(F)(F)F)c(Oc2cccc3c2C(=O)N(C)C3)n1 | human | oral, 10 mg, multiple doses, once daily, patients | 25.8 |
| CO[C@H]1/C=C\C=C(/C)C(=O)NC2=CC(=O)C(NCCN(C)C)=C(C[C@@H](C)C[C@H](OC)[C@H](O)[C@@H](C)/C=C(\C)[C@@H]1OC(N)=O)C2=O | human | intravenous, 12 mg/m², patients, infusion | 14.1 |
| O=C(/C=C/c1cccc(S(=O)(=O)Nc2ccccc2)c1)NO | human | intravenous, 1900 mg/m², patients | 1.43 |
| c1cnc2ccc(Nc3nc(NC4CC4)c4nc[nH]c4n3)cc2c1 | human | oral, 400 mg/m², patients | 3.6 |
| COCCOc1cnc2ccn([C@H](C)c3nnc4c(F)cc(-c5cnn(C)c5)cn34)c(=O)c2c1 | human | oral, 300 mg, multiple doses, once daily, patients | 9.7 |

| Structure (SMILES) | test system | conditions | half-life [h] |
| --- | --- | --- | --- |
| C[C@@H](Nc1cc(F)cc(F)c1)c1cc(C(=O)N(C)C)cc2c(=O)cc(N3CCOCC3)oc12 | human | oral, 30 mg, patients | 3.79 |
| O=C(Nc1c(Cl)cncc1Cl)c1ccc(OC(F)F)c(OCC2CC2)c1 | human | oral, 0.375 mg, single dose | 19.7 |
| CS(=O)(=O)n1cc2c(n1)CN([C@H]1CO[C@H](c3cc(F)ccc3F)[C@@H](N)C1)C2 | male human | oral, 10 mg, single dose, fasted | 49.9 |
| CC(C)(O)c1cc(Nc2cc(Oc3cn(C4CC4)nc3C3CCOCC3)ccn2)ccn1 | human | oral, patients | 6.7 |
| Cc1cc(Nc2ncc(Cl)c(Nc3ccccc3S(=O)(=O)C(C)C)n2)c2c(c1C1CCN(C)CC1)C[C@@H](C)O2 | human | oral, 160 mg, single dose, fed | 34.7 |
| Nc1cc(C(F)(F)F)c(-c2cc(N3CCOCC3)nc(N3CCOCC3)n2)cn1 | human | oral, 25 mg/day, patients | 36.8 |
| COc1ccc(Oc2cc(N(C)CCOc3ccc(CC4SC(=O)NC4=O)cc3)ncn2)cc1 (stereo not drawn) | male human | oral, 0.5 mg, multiple doses, once daily, steady state | 7.06 |
| CCOc1cc([C@@H](CS(C)(=O)=O)N2C(=O)c3cccc(NC(C)=O)c3C2=O)ccc1OC | male human | oral, 20 mg, single dose, healthy volunteers | 7.6 |
| CS(=O)(=O)CCC#N | human | oral, 300 mg, multiple doses, once daily | 21.3 |
| CO[C@H]1CC[C@H](N2C(=O)CNc3ncc(-c4ccc(C(C)(C)O)nc4)nc32)CC1 | human | oral, 7.5 mg, patients | 7.68 |
| CC(C)[C@](O)(c1ccc2cc(OC(F)F)c(OC(F)F)cc2c1)c1c[nH]nn1 | female human | oral, 450 mg, single dose | 6.4 |
| CC(=O)Oc1ccccc1C(=O)O | human | oral, 650 mg, healthy volunteers | 0.53 |
| C[C@@H](c1ccc2nccn2c1)n1nnc2ncc(-c3cnn(C)c3)nc21 | human | oral, 600 mg | 7.1 |
| Cn1cc(-c2ccc(S(=O)(=O)[C@@H]3C[C@@H](C(=O)NC4(C#N)CC4)N(C(=O)C4(C(F)(F)F)CC4)C3)c(C(F)(F)F)c2)cn1 | human | oral, 100 mg, single dose, fed, healthy volunteers | 8.8 |
| CN(C)Cc1ccc(S(=O)(=O)n2ccc(/C=C/C(=O)NO)c2)cc1 | human | oral, patients | ~4 |
| Cc1nc(-c2cn3c(n2)-c2ccc(-c4cnn(C(C)(C)C(N)=O)c4)cc2OCC3)n(C(C)C)n1 | human | oral, 6 mg, patients | 22.4 |
